Screens: PubChem, several laboratories
Shown are actives, neighbours in structure and some others; about 2% of the full set was active somewhere.
LGR2 antag: blocks bursicon-induced cAMP signaling via Drosophila LGR2; HEK293 LGR2, CRE-luciferase, bursicon-stimulated, 4 h; inhibition, % at 9.99 µM; actives 0.35% (n = 380,000);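 active = drop in luminescence signal, shown as inhibition above about 50% in the replicate tests, limit read from the data, passing the limit was not always enough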;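 also: agonist challenge used bursicon conditioned medium at about half maximal strength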
CaV13 FRET inh: Primary screen for inhibitors of IQ motif and Ca2+-dependent inactivation inhibitor domain binding in CACNA1D, Förster resonance energy transfer in living cells, …; HEK cells, CFP/YFP FRET ICDI-IQ, plate reader, 10 min; percent FRET-ratio fall versus neutral wells; inhibition, % at 12.3 µM; actives 0.098% (n = 340,000);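 active = mean replicate inhibition of at least 30% and at least 1% of replicates passing that level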;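 also: 0% = median of the neutral control wells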
TWEAK Fn14 block: TWEAK-Fn14 signaling inhibition | TWEAK-stimulated Fn14 reporter cells, luciferase luminescence, 8 h | inhibition, % at 10 µM | actives 2% (n = 360,000) | AID 1159606; in the data active = inhibition above about 50%
Xi reactivation: X-chromosome reactivation activator. actives 0.055% (n = 360,000). XiGFP mouse fibroblasts, % GFP-positive cells imaging, 3 d; cells co-treated with 5-aza-dC sensitizer; scaled so ellipticine positive control = 100%. activation, % at 7.58 µM;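 active = mean normalized replicate activation at least 10% and every replicate at or above 10%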;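 also: 0% = median of on-plate neutral control wells and 100% = ellipticine 6 µM median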
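Assay system – SV40-immortalized XiGFP fibroblast cells, line 68-5-11 · Buffer or medium – DMEM supplemented with 5-aza-dC as sensitizing agent · Dosing – one concentration, pinned · Benchmarks – positive control ellipticine, 6 µM final · Times – 3 days compound exposure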
TROY signal inh: inhibitors of TROY-dependent NF-kB signaling | Q293 LMP1-TROYcd NF-kB luciferase reporter, 4 h | inhibition, % at 10 µM | actives 0.98% (n = 360,000) | AID 1347056;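 active = compounds whose plate-normalised and pattern-corrected inhibition of the luciferase reporter signal at the single screening dose is 50% or more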
* hit, by the source's call; nt = no result shown; + = active, no number.

SMILES | LGR2 antag | CaV13 FRET inh | TWEAK Fn14 block | Xi reactivation | TROY signal inh
O=C(CSc1ccc(-c2ccccn2)nn1)c1ccc(F)cc1 | -8 | -15 | 82* | nt | -11
Cc1ccc(S(=O)(=O)Nc2ccc3c(c2)C(=O)N([C@H](C)CO)C[C@H](C)[C@@H](CN(C)C(=O)NC2CCCCC2)OCCCC[C@H](C)O3)cc1 | 8 | nt | nt | 0 | nt
CC(C)CC#Cc1ccc2c(c1)O[C@@H](CN(C)Cc1cccc(F)c1)[C@H](C)CN([C@H](C)CO)S2(=O)=O | 32 | nt | nt | 0 | nt
Cc1ccc(Sc2ncccc2[N+](=O)[O-])cc1 | 8 | -13 | 4 | 0 | 2
O=C(Cc1csc(-c2ccccc2)n1)NCc1ccccc1F | -5 | 38* | nt | 0 | nt
CCCC#Cc1cnc2c(c1)C(=O)N([C@@H](C)CO)C[C@@H](C)[C@@H](CN(C)C(=O)Nc1cccc(F)c1)O2 | 11 | nt | nt | 0 | nt
O=S(=O)(c1ccc(Cl)c(Cl)c1)c1snnc1-c1ccccc1 | nt | nt | 78* | nt | 52*
CCCCNC(=O)c1sc(=S)n2c1[nH]c(=O)c1ccccc12 | nt | -4 | -19 | nt | 56*
COCC(=O)Nc1ccc2c(c1)C(=O)N(C)C[C@H](OC)[C@@H](C)CN(CCC(F)(F)F)[C@@H](C)CO2 | 2 | nt | nt | 0 | nt
c1ccc(-c2ccc3ncccc3n2)cc1 | -34 | -6 | -9 | 0 | 53*
Cc1ccc(C(=O)Oc2cc(N)n(S(=O)(=O)c3ccc(C)cc3)n2)cc1 | 6 | 3 | 68* | 0 | 43
CCCCC(=O)Nc1cc2nn(-c3ccc(OC)cc3)nc2cc1C | 10 | -7 | -43 | nt | -33
Cc1nn(-c2ccccc2)c(Cl)c1/C=N/NC(=O)c1cccc(S(=O)(=O)N2CCCC2)c1 | -5 | -15 | 62* | 0 | 7
CCN(C[C@H]1N[C@@](Cc2ccccc2)(C(=O)OC)[C@H]2C(=O)N(Cc3ccccc3)C(=O)[C@@H]12)C(=O)Nc1ccc(C(F)(F)F)cc1 | 18 | -7 | 84* | 0 | 50*
C[C@@H]1CN([C@@H](C)CO)C(=O)Cc2cc(NC(=O)Nc3ccc(F)cc3)ccc2O[C@@H]1CN(C)Cc1ccc(C(F)(F)F)cc1 | 34 | nt | nt | -1 | nt
CCCN(C)C[C@H]1OCCCC[C@@H](C)Oc2ccc(NS(=O)(=O)c3c(C)noc3C)cc2C(=O)N([C@@H](C)CO)C[C@H]1C | 15 | nt | nt | 0 | nt
Nc1ccc2ccc(O)cc2c1 | -35 | -6 | 31 | 0 | 30
COc1ccc(NC(=O)c2ccc(-c3ccccc3)cc2)cc1NS(=O)(=O)c1ccc(F)cc1 | -7 | -5 | 62* | 0 | 31
COc1cccc(NC(=O)N(C)C[C@H]2Oc3ncc(C4=CCCCC4)cc3C(=O)N([C@H](C)CO)C[C@@H]2C)c1 | 46 | nt | nt | 0 | nt
Cc1nn(C)c(C(=O)Nc2ccc(S(=O)(=O)NC34CC5CC(CC(C5)C3)C4)cc2)c1Br | nt | nt | 45 | nt | 51*
COc1ccc(C#Cc2cccc(-c3nc(C(=O)Nc4ccc(-c5ccccc5)cc4)cc4c3[C@@H](CCO)N(S(=O)C(C)(C)C)C4)c2)cc1OC (some centres not stated) | 12 | nt | nt | 0 | nt
OC(COCC(F)(F)C(F)(F)C(F)(F)C(F)F)Cn1c2ccc(Cl)cc2c2cc(Cl)ccc21 (configuration not stated) | nt | nt | 64* | nt | 57*
CCOC(=O)N1CCN(C(=O)c2ccc3c(c2)sc2nc(-c4ccccc4)cn23)CC1 | nt | nt | 29 | nt | 59*
C[C@H]1CN([C@@H](C)CO)S(=O)(=O)c2ccc(C#CC(C)(C)O)cc2O[C@H]1CN(C)C | -8 | nt | nt | 0 | nt
Cc1nn2cc(-c3ncc(C(F)(F)F)cc3Cl)cnc2c1Br | -28 | -5 | 51* | 0 | 56*
SMILES | LGR2 antag | CaV13 FRET inh | TWEAK Fn14 block | Xi reactivation | TROY signal inh
CCC(=O)N1C[C@@H](O)COC[C@@H]2O[C@H](CC(=O)NCC3CCCCC3)CC[C@H]21 | 6 | nt | nt | 0 | nt
Cc1cc(NC(=O)C2CC(=O)N(c3ccccc3C)C2)no1 (configuration not stated) | -5 | -3 | 83* | 0 | -7
OCCOCCNc1ncnc2c1cnn2-c1ccc(Cl)cc1 | nt | -2 | 43 | nt | 3
COc1ccc(-n2c(-c3ccccc3)c[n+]3c2CCC3)cc1 | 10 | 4 | 86* | 0 | -8
C=CC[n+]1ccc(/C=C2\C=Cc3cc(C)ccc3N2CC)c2ccccc21 | nt | nt | 18 | nt | 50*
C[C@H](CO)N1C[C@H](C)[C@@H](CN(C)Cc2ccc(C(F)(F)F)cc2)Oc2c(NC(=O)C3CCOCC3)cccc2C1=O | 13 | nt | nt | 0 | nt
O=C(/C=C/Sc1ccccc1)c1ccc(Cl)cc1 | nt | -7 | 78* | nt | 30
CC(=O)N1[C@@H](CO)[C@@H](c2ccccc2)C12CN(C(=O)c1ccccn1)C2 | 3 | nt | nt | 0 | nt
Cc1cc(C(C)(C)C)cc(S(=O)(=O)Nc2cccc(C(=O)O)c2)c1C | 2 | -8 | 6 | nt | -1
Cc1noc(C)c1NC(=O)N(C)C[C@H]1OCCCC[C@@H](C)Oc2ccc(NC(=O)CCC(F)(F)F)cc2C(=O)N([C@H](C)CO)C[C@@H]1C | 30 | nt | nt | -1 | nt
CCCN(C(=O)c1cc(CC)c(C)s1)c1c(N)n(Cc2ccccc2)c(=O)[nH]c1=O | -5 | -6 | -8 | 1 | -11
CCOC(=O)c1c(NC(=O)COc2cccc3c2CCN(C)C3=O)sc2c1CCC2 | 5 | -18 | 73* | 0 | 39
O=C(C[C@@H]1C[C@H]2c3cc(NC(=O)C4CCOCC4)ccc3O[C@H]2[C@@H](CO)O1)NCc1ccccn1 | -1 | nt | nt | 0 | nt
CCOc1c(Br)cc(CNc2ccc(N3CCOCC3)cc2)cc1OC | 6 | -5 | -1 | 0 | 35
COc1ccc(C#Cc2ccc3c(c2)[C@H]2[C@H](CCN2S(=O)(=O)c2ccccc2C)[C@H](CO)N3C)cc1 | 2 | nt | nt | 0 | nt
Cc1cccc(C)c1NC(=O)c1nc(S(=O)(=O)Cc2ccccc2)ncc1Cl | 19 | -7 | 74* | 0 | 53*
O=C(C[C@@H]1C=C[C@H](NC(=O)CN2CCOCC2)[C@@H](CO)O1)NC1CCCCC1 | -3 | nt | nt | 0 | nt
COc1cc(NC(=O)CN2C(=O)c3ccccc3S2(=O)=O)cc(OC)c1 | -9 | -3 | 0 | 0 | -3
O=C(Cn1c2ccccc2c(=O)c2ccccc21)N/N=C/c1cc([N+](=O)[O-])ccc1N1CCCCCC1 | nt | -3 | 1 | nt | 5
COc1ccc(-c2coc3c(C(=O)Nc4cccnc4)cccc23)c(C)c1 | 18 | -5 | 66* | 0 | 22
O=C(N/N=C/c1ccc(F)cc1)c1c(O)c2ccccc2[nH]c1=O | -17 | -5 | 42 | 0 | 13
O=C(NCc1cccnc1)c1c[nH]c2cc3c(cc2c1=O)OCCO3 | nt | -2 | 70* | nt | 49
